# ChEMBL document CHEMBL1124035, “1-Amino-substituted 4-methyl-5H-pyrido[4,3-b]indoles (gamma-carbolines) as tricyclic analogues of ellipticines: a new class of antineoplastic agents” (1988)
# pIC50: −log10 of the molar value. Active and inactive are the calls of the source. The rule behind the calls is not given here.
# Legend:
# Mus musculus [1] = assay: Antitumor activity against P388 leukemia in intraperitoneally for 5 days; type: functional
# In short: (§1)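 CDF1 hybrid male or female mice, 10 per group, were inoculated ip with 10^6 viable P388 cells on day 0. Drugs in distilled water were given ip (0.1 mL/10 g body weight) daily D1-5. Vehicle, 5-fluorouracil and BD 84 were given the same way. T/C = median survival day of treated / controls × 100; T/C > 128% was significant; cures counted at D60.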
# Mus musculus [2] = assay: Median survival day of P388 leukemia model when a dose of 5 mg/kg administered intraperitoneally; type: functional; conditions: route intraperitoneal
# In short: (§2)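 P388 leukaemia in CDF1 hybrid mice, 10 per group. At D0, 10^6 viable cells were inoculated ip, followed by a single ip dose of drug in distilled water on D1. Weight change, median survival day, T/C (treated/control median survival × 100) and survivors at D30 were recorded. Controls were 20 mice.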
# Mus musculus [3] = assay: Survivors at day 30 when a dose of 20 mg/kg to P388 leukemia mice model; 0/10; type: functional; in short: as §2
# Mus musculus [4] = assay: Weight change in g when a dose of 20 mg/kg administered intraperitoneally to P388 leukemia mice model; type: functional; conditions: route intraperitoneal
# In short: (§3)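 P388 model with a single ip dose. Mice (10 per group) were inoculated ip at D0 with 10^6 P388 cells and given one ip drug dose at D1. Body-weight change (g), median survival day, T/C and survivors at D30 were recorded.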
# Mus musculus [5] = assay: Survivors at day 30 when a dose of 40 mg/kg to P388 leukemia mice model; 0/10; type: functional
# Mus musculus [6] = assay: Antitumor activity against P388 cells at a dose of 5 mg/kg administered intraperitoneally to P388 leukemia model; type: functional; conditions: route intraperitoneal
# In short: (§4)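 Mice were inoculated ip with 10^6 P388 leukemia cells at D0, then given a single ip drug dose on D1. Weight change was recorded. T/C % = median survival day of treated / controls × 100; survivors counted at D30; 10 mice per dose group, 20 controls.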
# Mus musculus [7] = assay: Median survival day of P388 leukemia model when a dose of 20 mg/kg administered intraperitoneally; type: functional; conditions: route intraperitoneal; in short: as §2
# Mus musculus [8] = assay: Median survival day in B16 melanoma infected mice when a dose of 1.25 mg/kg administered intraperitoneally; type: functional; conditions: route intraperitoneal
# In short: (§5)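 B16 melanoma in hybrid BD F1 mice. At D0 each mouse was inoculated ip with 0.5 mL of homogenate made from 1 g of tumour in 10 mL of physiological serum. Compounds were given ip daily at the stated doses for 9 days (D1-9), with cis-platinum 0.5 mg/kg under the same schedule as positive control.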
# Mus musculus [9] = assay: Median survival day of P388 leukemia model when a dose of 10 mg/kg administered intraperitoneally; type: functional; conditions: route intraperitoneal; in short: as §2
# Mus musculus [10] = assay: Antitumor activity against P388 leukemia in mice at a dose of 1.25 mg/kg administered intraperitoneally for 5 days; type: functional; conditions: route intraperitoneal; in short: as §1
# Mus musculus [11] = assay: Weight change in g when a dose of 40 mg/kg administered intraperitoneally to P388 leukemia mice model; type: functional; conditions: route intraperitoneal; in short: as §3
# Mus musculus [12] = assay: Weight change in g when a dose of 1.25 mg/kg administered intraperitoneally to mice; type: functional; conditions: route intraperitoneal
# In short: (§6)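 Hybrid BDF1 mice were inoculated ip at D0 with 0.5 mL of B16 melanoma homogenate (1 g tumor in 10 mL physiological serum). Drug was given ip daily on days 1-9, with cis-platinum 0.5 mg/kg as positive control on the same schedule.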
# Mus musculus [13] = assay: Antitumor activity against B16 melanoma infected intraperitoneally; type: functional
# In short: (§7)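 Hybrid BD F1 mice were inoculated ip at D0 with 0.5 mL of B16 melanoma homogenate (1 g tumor in 10 mL physiological serum). Drugs were given ip daily D1-9. Cisplatin 0.5 mg/kg was the positive control under the same schedule.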
# Mus musculus [14] = assay: Survivors at day 60 when a dose of 2.5 mg/kg to B16 melanoma infected mice; 0/10; type: functional
# Mus musculus [15] = assay: Survivors at day 60 when a dose of 1.25 mg/kg to B16 melanoma infected mice; 0/10; type: functional
# Mus musculus [16] = assay: Antitumor activity against P388 cells at a dose of 10 mg/kg administered intraperitoneally to P388 leukemia model; type: functional; conditions: route intraperitoneal; in short: as §4
# Mus musculus [17] = assay: Survivors at day 60 when a dose of 10 mg/kg to B16 melanoma infected mice; 0/10; type: functional
# Mus musculus [18] = assay: Survivors at day 30 when a dose of 10 mg/kg to P388 leukemia mice model; 0/10; type: functional; in short: as §2
# Mus musculus [19] = assay: Median survival day in B16 melanoma infected mice when a dose of 2.5 mg/kg administered intraperitoneally; type: functional; conditions: route intraperitoneal; in short: as §5
# Mus musculus [20] = assay: Median survival day in B16 melanoma infected mice when a dose of 5 mg/kg administered intraperitoneally; type: functional; conditions: route intraperitoneal; in short: as §5
# Calf thymus DNA = assay: Apparent DNA affinity constant; type: nucleic-acid assay; conditions: Bos taurus
# In short: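 Apparent DNA affinity constant was measured by competition with ethidium bromide. Buffer was 20 mM Na2HPO4/NaH2PO4, 0.1 M NaCl, 1 mM EDTA, pH 7.4, with calf thymus DNA at 10 μg/mL. Values are given in 10^6 M⁻¹.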
# Mus musculus [21] = assay: Weight change in g when a dose of 5 mg/kg administered intraperitoneally to B16 melanoma infected mice; type: functional; conditions: route intraperitoneal; in short: as §6
# Mus musculus [22] = assay: Antitumor activity against P388 leukemia in mice at a dose of 0.625 mg/kg administered intraperitoneally for 5 days; type: functional; conditions: route intraperitoneal; in short: as §1
# Mus musculus [23] = assay: Antitumor activity against P388 cells at a dose of 20 mg/kg administered intraperitoneally to P388 leukemia model; type: functional; conditions: route intraperitoneal; in short: as §4
# Mus musculus [24] = assay: Antitumor activity against B16 melanoma infected mice at a dose of 1.25 mg/kg administered intraperitoneally; type: functional; conditions: route intraperitoneal; in short: as §7
# Mus musculus [25] = assay: Survivors at day 30 when a dose of 5 mg/kg to P388 leukemia mice model; 0/10; type: functional
# Mus musculus [26] = assay: Antitumor activity against P388 leukemia in mice at a dose of 2.5 mg/kg administered intraperitoneally for 5 days; type: functional; conditions: route intraperitoneal; in short: as §1
# Mus musculus [27] = assay: Antitumor activity against B16 melanoma infected mice at a dose of 2.5 mg/kg administered intraperitoneally; type: functional; conditions: route intraperitoneal; in short: as §7
# Mus musculus [28] = assay: Antitumor activity against P388 cells at a dose of 40 mg/kg administered intraperitoneally to P388 leukemia model; type: functional; conditions: route intraperitoneal; in short: as §4
# Mus musculus [29] = assay: Median survival day of P388 leukemia model when a dose of 40 mg/kg administered intraperitoneally to mice; type: functional; conditions: route intraperitoneal; in short: as §2
# Mus musculus [30] = assay: Antitumor activity against P388 leukemia in mice at a dose of 20 mg/kg administered intraperitoneally; type: functional, organism-based; design: dose 20 mg/kg; in short: as §1
# Mus musculus [31] = assay: Antitumor activity against P388 leukemia in mice at a dose of 10 mg/kg administered intraperitoneally for 5 days; type: functional; in short: as §1
# Mus musculus [32] = assay: Survivors at day 60 when a dose of 5 mg/kg to B16 melanoma infected mice; 0/10; type: functional
# Mus musculus [33] = assay: Weight change in g when a dose of 5 mg/kg administered intraperitoneally to P388 leukemia mice model; type: functional; conditions: route intraperitoneal; in short: as §3
# Mus musculus [34] = assay: Antitumor activity against B16 melanoma infected mice at a dose of 10 mg/kg administered intraperitoneally; type: functional; conditions: route intraperitoneal; in short: as §7
# Mus musculus [35] = assay: Weight change in g when a dose of 10 mg/kg administered intraperitoneally to P388 leukemia mice model; type: functional; conditions: route intraperitoneal; in short: as §3
# L1210 = assay: Ability to reduce the cell count to 50% in L1210 culture cells; type: functional; conditions: Mus musculus, read-out: ID50 (the source's name)
# In short: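 L1210 cells in exponential growth in RPMI 1640 with 2 mM glutamine, penicillin/streptomycin and 10% FCS, 37 °C, 5% CO2. Drugs dissolved in distilled water were added to cells at 0.8 × 10^5 cells/mL for 48 h, then cells were counted. ID50 is the concentration halving cell proliferation versus controls, from regression of dose-response data; mean of two independent experiments.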
# Mus musculus [36] = assay: Weight change in g when a dose of 10 mg/kg administered intraperitoneally to B16 melanoma infected mice; type: functional; conditions: route intraperitoneal; in short: as §6
# Mus musculus [37] = assay: Weight change in g when a dose of 2.5 mg/kg administered intraperitoneally to B16 melanoma infected mice; type: functional; conditions: route intraperitoneal; in short: as §6
# Mus musculus [38] = assay: Median survival day in B16 melanoma infected mice when a dose of 10 mg/kg administered intraperitoneally; type: functional; conditions: route intraperitoneal; in short: as §5
# Mus musculus [39] = assay: Antitumor activity against P388 leukemia in mice at a dose of 5 mg/kg administered intraperitoneally for 5 days; type: functional
# In short: (§8)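 CDF1 hybrid male or female mice, 10 per group, were inoculated ip on day 0 with 10^6 viable P388 leukemia cells. Drug in distilled water was given ip (0.1 mL/10 g body weight) daily on days 1-5, with vehicle, 5-fluorouracil and BD 84 controls given the same way. T/C = median survival of treated/controls × 100; T/C > 128% counted as significant.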
# Mus musculus [40] = assay: Antitumor activity against P388 leukemia in mice at a dose of 50 mg/kg administered intraperitoneally for 5 days; Non toxic at this dose; type: functional; conditions: route intraperitoneal; in short: as §8
smiles,measurement,setting,value
Cc1c[nH]c(NCCCN(C)C)c2c3cc(O)ccc3nc1-2,T/C,Mus musculus [1],186%
same,Median survival day,Mus musculus [2],15.3
same,Survivors,Mus musculus [3],0
same,Weight change,Mus musculus [4],-0.8 g
same,Survivors,Mus musculus [5],0
same,T/C,Mus musculus [6],139%
same,Median survival day,Mus musculus [7],15.5
same,Median survival day,Mus musculus [8],32
same,Median survival day,Mus musculus [9],15.25
same,T/C,Mus musculus [10],150%
same,Weight change,Mus musculus [11],-1.4 g
same,Weight change,Mus musculus [12],2.8 g
same,T/C,Mus musculus [13],160%
same,Survivors,Mus musculus [14],0
same,Survivors,Mus musculus [15],0
same,T/C,Mus musculus [16],139%
same,Survivors,Mus musculus [17],0
same,Survivors,Mus musculus [18],0
same,Median survival day,Mus musculus [19],38.75
same,Median survival day,Mus musculus [20],44
same,K aff,Calf thymus DNA,210000 M⁻¹
same,Weight change,Mus musculus [21],2.4 g
same,T/C,Mus musculus [22],139%
same,T/C,Mus musculus [23],142%
same,T/C,Mus musculus [24],116%
same,Survivors,Mus musculus [25],0
same,T/C,Mus musculus [26],145%
same,T/C,Mus musculus [27],141%
same,T/C,Mus musculus [28],139%
same,Median survival day,Mus musculus [29],15.3
same,T/C,Mus musculus [30],Toxic
same,T/C,Mus musculus [31]; route intraperitoneal,148%
same,Survivors,Mus musculus [32],0
same,Weight change,Mus musculus [33],-0.1 g
same,T/C,Mus musculus [34],42%
same,Weight change,Mus musculus [35],0.3 g
same,pIC50,L1210,7.05
same,Weight change,Mus musculus [36],0.5 g
same,Weight change,Mus musculus [37],1.8 g
same,Median survival day,Mus musculus [38],11.7
CCN(CC)CCCCNc1ncc(C)c2c1c1cc(OC)ccc1n2C,K aff,Calf thymus DNA,460000 M⁻¹
same,pIC50,L1210,5.89
Cc1cnc(NCCCN2CCCC2)c2c3cc(O)ccc3n(C)c12,K aff,Calf thymus DNA,370000 M⁻¹
same,pIC50,L1210,7.30
CCN(CC)CC(O)CNc1ncc(C)c2c1c1cc(O)ccc1n2C (configuration not stated),T/C,Mus musculus [39],inactive
same,K aff,Calf thymus DNA,230000 M⁻¹
same,T/C,Mus musculus [31],Toxic
same,pIC50,L1210,7.22
Cc1c[nH]c(NCCNCCO)c2c3ccccc3nc1-2,K aff,Calf thymus DNA,50000 M⁻¹
same,T/C,Mus musculus [40],100%
same,T/C,Mus musculus [31]; route intraperitoneal,109%
same,pIC50,L1210,5.94
